≈ marks a conversion by molar mass, not a printed value.
How the values were obtained:
Assay type in all cases: functional
Clostridioides difficile [1] = assay: Antimicrobial activity against Clostridium difficile isolate 80 by agar dilution method
In short: (§1)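 CLSI reference agar dilution for anaerobes, with endpoints read per guideline M11-A7. Rifaximin was dissolved in methanol, diluted in 0.1 M phosphate buffer pH 7.4 with 0.45% SDS, and tested at 0.0009–256 μg/ml. Rifampin was dissolved in methanol, diluted in water, and tested at 0.00001–256 μg/ml. Control strain: C. difficile ATCC […]. Isolates were typed by HindIII REA.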

Clostridioides difficile [2] = assay: Antimicrobial activity against Clostridium difficile isolate 3 by agar dilution method
In short: (§2)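 MIC by CLSI reference agar dilution for anaerobes, with endpoints read per M11-A7 and C. difficile […] as control. Rifaximin was dissolved in methanol, diluted in 0.1 M phosphate buffer pH 7.4 plus 0.45% SDS, and tested at 0.0009–256 μg/ml. Rifampin was dissolved in methanol, diluted in water, and tested at 0.00001–256 μg/ml.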

Clostridioides difficile [3] = assay: Antimicrobial activity against Clostridium difficile isolate 29 by Etest
In short: (§3)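 Rifampin MIC by Etest strip on brucella blood agar, run per the strip maker's instructions. Isolates were HindIII REA-typed clinical C. difficile.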

Clostridioides difficile [4] = assay: Antimicrobial activity against Clostridium difficile isolate 47 by Etest
In short: (§4)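 Rifampin Etest strips were run on brucella blood agar following the manufacturer's instructions to give an MIC. Clinical isolates were typed by HindIII REA.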

Clostridioides difficile [5] = assay: Antimicrobial activity against Clostridium difficile isolate 8 by agar dilution method; in short: as §1
Clostridioides difficile [6] = assay: Antimicrobial activity against Clostridium difficile isolate 41 by agar dilution method
In short: (§5)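 CLSI reference agar dilution method for anaerobes, with endpoints read per guideline M11-A7. Rifaximin was dissolved in methanol, diluted in 0.1 M phosphate buffer (pH 7.4) with 0.45% SDS, and tested at 0.0009–256 μg/ml. Rifampin was dissolved in methanol, diluted in water, and tested at 0.00001–256 μg/ml. C. difficile ATCC […] served as control. Isolates were typed by HindIII REA.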

Clostridioides difficile [7] = assay: Antimicrobial activity against Clostridium difficile isolate 57 by Etest; in short: as §4
Clostridioides difficile [8] = assay: Antimicrobial activity against Clostridium difficile isolate 25 by Etest; in short: as §3
Clostridioides difficile [9] = assay: Antimicrobial activity against Clostridium difficile isolate 56 by agar dilution method; in short: as §5
Clostridioides difficile [10] = assay: Antimicrobial activity against Clostridium difficile isolate 77 by agar dilution method; in short: as §1
Clostridioides difficile [11] = assay: Antimicrobial activity against Clostridium difficile isolate 58 by agar dilution method; in short: as §5
Clostridioides difficile [12] = assay: Antimicrobial activity against Clostridium difficile isolate 9 by Etest
In short: (§6)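 Rifampin MIC by Etest on brucella blood agar, run per the strip manufacturer's instructions, against clinical isolates typed by HindIII REA.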

Clostridioides difficile [13] = assay: Antimicrobial activity against Clostridium difficile isolate 3 by Etest; in short: as §3
Clostridioides difficile [14] = assay: Antimicrobial activity against Clostridium difficile isolate 49 by Etest; in short: as §4
Clostridioides difficile [15] = assay: Antimicrobial activity against Clostridium difficile isolate 61 by Etest; in short: as §4
Clostridioides difficile [16] = assay: Antimicrobial activity against rifaximin-resistant Clostridium difficile isolate 22 expressing RpoB H502N and R505K mutants by Etest
In short: (§7)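 Rifampin Etest on clinical C. difficile isolates typed by HindIII REA, run per the strip manufacturer's instructions on brucella blood agar, with the MIC read from the strip.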

Clostridioides difficile [17] = assay: Antimicrobial activity against Clostridium difficile isolate 74 by agar dilution method; in short: as §1
Clostridioides difficile [18] = assay: Antimicrobial activity against Clostridium difficile isolate 20 by agar dilution method; in short: as §2
Clostridioides difficile [19] = assay: Antimicrobial activity against rifaximin-resistant Clostridium difficile isolate 66 expressing RpoB D492N and R505K mutants by agar dilution method
In short: (§8)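 MICs were found by the CLSI reference agar dilution method for anaerobes, with endpoints read per M11-A7 and C. difficile […] as control. Rifaximin was dissolved in methanol, diluted in 0.1 M phosphate buffer pH 7.4 with 0.45% SDS, and tested at 0.0009–256 μg/ml. Rifampin was dissolved in methanol, diluted in water, and tested at 0.00001–256 μg/ml.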

Clostridioides difficile [20] = assay: Antimicrobial activity against rifaximin-resistant Clostridium difficile isolate 22 expressing RpoB H502N and R505K mutants by agar dilution method; in short: as §8
Clostridioides difficile [21] = assay: Antimicrobial activity against Clostridium difficile isolate 13 by agar dilution method; in short: as §2
Clostridioides difficile [22] = assay: Antimicrobial activity against Clostridium difficile isolate 36 by Etest; in short: as §3
Clostridioides difficile [23] = assay: Antimicrobial activity against rifaximin-resistant Clostridium difficile isolate 67 expressing RpoB H502N and R505K mutants by agar dilution method; in short: as §8
Clostridioides difficile [24] = assay: Antimicrobial activity against Clostridium difficile isolate 6 by agar dilution method; in short: as §5
Clostridioides difficile [25] = assay: Antimicrobial activity against Clostridium difficile isolate 73 by Etest; in short: as §6
Clostridioides difficile [26] = assay: Antimicrobial activity against Clostridium difficile isolate 78 by Etest; in short: as §6
Clostridioides difficile [27] = assay: Antimicrobial activity against Clostridium difficile isolate 38 by Etest; in short: as §3
Clostridioides difficile [28] = assay: Antimicrobial activity against Clostridium difficile isolate 19 by agar dilution method; in short: as §2
Clostridioides difficile [29] = assay: Antimicrobial activity against Clostridium difficile isolate 42 by Etest; in short: as §4
Clostridioides difficile [30] = assay: Antimicrobial activity against Clostridium difficile isolate 56 by Etest; in short: as §4
Clostridioides difficile [31] = assay: Antimicrobial activity against rifaximin-resistant Clostridium difficile isolate 17 expressing RpoB H502N and I548M mutants by Etest; in short: as §7
Clostridioides difficile [32] = assay: Antimicrobial activity against rifaximin-resistant Clostridium difficile isolate 12 expressing RpoB H502N and R505K mutants by agar dilution method; in short: as §8
Clostridioides difficile [33] = assay: Antimicrobial activity against Clostridium difficile isolate 40 by Etest; in short: as §4
Clostridioides difficile [34] = assay: Antimicrobial activity against Clostridium difficile isolate 35 by agar dilution method; in short: as §2
Clostridioides difficile [35] = assay: Antimicrobial activity against Clostridium difficile isolate 59 by agar dilution method; in short: as §5
Clostridioides difficile [36] = assay: Antimicrobial activity against Clostridium difficile isolate 15 by Etest; in short: as §3
Clostridioides difficile [37] = assay: Antimicrobial activity against Clostridium difficile isolate 5 by agar dilution method; in short: as §5
Clostridioides difficile [38] = assay: Antimicrobial activity against Clostridium difficile isolate 33 by agar dilution method; in short: as §2
Clostridioides difficile [39] = assay: Antimicrobial activity against Clostridium difficile isolate 20 by Etest; in short: as §3
Clostridioides difficile [40] = assay: Antimicrobial activity against Clostridium difficile isolate 54 by Etest; in short: as §4
Clostridioides difficile [41] = assay: Antimicrobial activity against Clostridium difficile isolate 63 by Etest; in short: as §6
Clostridioides difficile [42] = assay: Antimicrobial activity against Clostridium difficile isolate 2 by agar dilution method; in short: as §2
Clostridioides difficile [43] = assay: Antimicrobial activity against Clostridium difficile isolate 70 by Etest; in short: as §6
Clostridioides difficile [44] = assay: Antimicrobial activity against Clostridium difficile isolate 41 by Etest; in short: as §4
Clostridioides difficile [45] = assay: Antimicrobial activity against Clostridium difficile isolate 76 by agar dilution method; in short: as §1
Clostridioides difficile [46] = assay: Antimicrobial activity against rifaximin-resistant Clostridium difficile isolate 18 expressing RpoB R505K mutant by agar dilution method; in short: as §8
Clostridioides difficile [47] = assay: Antimicrobial activity against Clostridium difficile isolate 37 by agar dilution method; in short: as §2
Clostridioides difficile [48] = assay: Antimicrobial activity against Clostridium difficile isolate 43 by agar dilution method; in short: as §5
Clostridioides difficile [49] = assay: Antimicrobial activity against Clostridium difficile isolate 60 by agar dilution method; in short: as §5
Clostridioides difficile [50] = assay: Antimicrobial activity against Clostridium difficile isolate 11 by Etest; in short: as §3
Clostridioides difficile [51] = assay: Antimicrobial activity against Clostridium difficile isolate 15 by agar dilution method; in short: as §2

CO[C@H]1/C=C/O[C@@]2(C)Oc3c(C)c(O)c4c(O)c(c(/C=N/N5CCN(C)CC5)c(O)c4c3C2=O)NC(=O)/C(C)=C\C=C\[C@H](C)[C@H](O)[C@@H](C)[C@@H](O)[C@@H](C)[C@H](OC(C)=O)[C@@H]1C [RIFAMPIN]
MIC (Clostridioides difficile [1]): 0.06 ng/mL (≈ 0.0729 nM)
MIC (Clostridioides difficile [2]): 0.06 ng/mL (≈ 0.0729 nM)
MIC (Clostridioides difficile [3]): < 2 ng/mL
MIC (Clostridioides difficile [4]): < 2 ng/mL
MIC (Clostridioides difficile [5]): 0.06 ng/mL (≈ 0.0729 nM)
MIC (Clostridioides difficile [6]): 0.9 ng/mL (≈ 1.09 nM)
MIC (Clostridioides difficile [7]): < 2 ng/mL
MIC (Clostridioides difficile [8]): < 2 ng/mL
MIC (Clostridioides difficile [9]): 0.9 ng/mL (≈ 1.09 nM)
MIC (Clostridioides difficile [10]): 0.06 ng/mL (≈ 0.0729 nM)
MIC (Clostridioides difficile [11]): 0.9 ng/mL (≈ 1.09 nM)
MIC (Clostridioides difficile [12]): 3 ng/mL (≈ 3.65 nM)
MIC (Clostridioides difficile [13]): 4 ng/mL (≈ 4.86 nM)
MIC (Clostridioides difficile [14]): < 2 ng/mL
MIC (Clostridioides difficile [15]): < 2 ng/mL
MIC (Clostridioides difficile [16]): > 32000 ng/mL
MIC (Clostridioides difficile [17]): 0.06 ng/mL (≈ 0.0729 nM)
MIC (Clostridioides difficile [18]): 0.9 ng/mL (≈ 1.09 nM)
MIC (Clostridioides difficile [19]): > 256000 ng/mL
MIC (Clostridioides difficile [20]): > 256000 ng/mL
MIC (Clostridioides difficile [21]): 0.09 ng/mL (≈ 0.109 nM)
MIC (Clostridioides difficile [22]): < 2 ng/mL
MIC (Clostridioides difficile [23]): > 256000 ng/mL
MIC (Clostridioides difficile [24]): 0.06 ng/mL (≈ 0.0729 nM)
MIC (Clostridioides difficile [25]): < 2 ng/mL
MIC (Clostridioides difficile [26]): < 2 ng/mL
MIC (Clostridioides difficile [27]): < 2 ng/mL
MIC (Clostridioides difficile [28]): 0.9 ng/mL (≈ 1.09 nM)
MIC (Clostridioides difficile [29]): < 2 ng/mL
MIC (Clostridioides difficile [30]): < 2 ng/mL
MIC (Clostridioides difficile [31]): > 32000 ng/mL
MIC (Clostridioides difficile [32]): > 256000 ng/mL
MIC (Clostridioides difficile [33]): < 2 ng/mL
MIC (Clostridioides difficile [34]): 0.9 ng/mL (≈ 1.09 nM)
MIC (Clostridioides difficile [35]): 0.9 ng/mL (≈ 1.09 nM)
MIC (Clostridioides difficile [36]): < 2 ng/mL
MIC (Clostridioides difficile [37]): 0.06 ng/mL (≈ 0.0729 nM)
MIC (Clostridioides difficile [38]): 0.9 ng/mL (≈ 1.09 nM)
MIC (Clostridioides difficile [39]): < 2 ng/mL
MIC (Clostridioides difficile [40]): < 2 ng/mL
MIC (Clostridioides difficile [41]): < 2 ng/mL
MIC (Clostridioides difficile [42]): 0.06 ng/mL (≈ 0.0729 nM)
MIC (Clostridioides difficile [43]): < 2 ng/mL
MIC (Clostridioides difficile [44]): < 2 ng/mL
MIC (Clostridioides difficile [45]): 0.06 ng/mL (≈ 0.0729 nM)
MIC (Clostridioides difficile [46]): 128000 ng/mL (≈ 156000 nM)
MIC (Clostridioides difficile [47]): 0.4 ng/mL (≈ 0.486 nM)
MIC (Clostridioides difficile [48]): 0.4 ng/mL (≈ 0.486 nM)
MIC (Clostridioides difficile [49]): 0.9 ng/mL (≈ 1.09 nM)
MIC (Clostridioides difficile [50]): < 2 ng/mL
MIC (Clostridioides difficile [51]): 0.9 ng/mL (≈ 1.09 nM)

From ChEMBL document CHEMBL1275484, “Rifampin and rifaximin resistance in clinical isolates of Clostridium difficile” (Antimicrob Agents Chemother, 2008)
